# Source: ChEMBL document CHEMBL1933017, “Synthesis and biological evaluation of some thiazolidinones as antimicrobial agents” (2012)
# Columns and labels:
# Shigella flexneri [1] = test: Antibacterial activity against Shigella flexneri after 24 hrs by agar streak dilution method; assay type: functional
# How it was run: (§1)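 MIC by agar streak dilution. Graded amounts of DMSO stock (100 μg/mL) were mixed into molten sterile nutrient agar and poured 4–5 mm deep. Serial concentrations spanned 3.12–100 µg/mL. Plates were inoculated with about 10⁵ CFU/mL of bacterial suspension and incubated at (37 ± 1) °C for 24 h. Each value is the mean of three independent experiments.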
# Klebsiella pneumoniae [2] = test: Antibacterial activity against Klebsiella pneumoniae at 100 ug/disc after 24 hrs by disc diffusion method; assay type: functional; settings: read-out: DIZ
# How it was run: (§2)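 Paper disc diffusion on autoclaved Mueller-Hinton agar poured 5 mm deep. Agar was swab-inoculated with 10⁵ CFU/mL suspension (0.5 McFarland). Discs 6.25 mm across were soaked in compound solution in DMSO (3.12–100 µg/mL) and plates incubated 24 h at (37 ± 1) °C. Read-out was inhibition zone (mm). DMSO control disc; ciprofloxacin or ketoconazole reference, 100 µg/disc. Mean of three independent experiments.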
# Salmonella typhi [3] = test: Antibacterial activity against Salmonella Typhi after 24 hrs by agar streak dilution method; assay type: functional, Salmonella enterica subsp. enterica serovar Typhi; settings: Salmonella enterica
# How it was run: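 Agar streak dilution: DMSO stock (100 µg/mL) graded into molten sterile nutrient agar, poured 4–5 mm deep and solidified. Plates carry serial dilutions spanning 3.12–100 µg/mL. Applied ~10⁵ CFU/mL suspension, then incubated 24 h at (37 ± 1) °C. MIC read as the lowest inhibitory concentration; each value is the mean of three independent experiments.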
# Aspergillus niger [4] = test: Antifungal activity against Aspergillus niger at 100 ug/disc after 24 hrs by disc diffusion method; assay type: functional; settings: read-out: DIZ; how it was run: as §2
# Aspergillus fumigatus [5] = test: Antifungal activity against Aspergillus fumigatus at 100 ug/disc after 24 hrs by disc diffusion method; assay type: functional; settings: read-out: DIZ; how it was run: as §2
# Pseudomonas aeruginosa [6] = test: Antibacterial activity against Pseudomonas aeruginosa at 100 ug/disc after 24 hrs by disc diffusion method; assay type: functional; settings: read-out: DIZ; how it was run: as §2
# Aspergillus clavatus [7] = test: Antifungal activity against Aspergillus clavatus after 48 hrs by agar streak dilution method; assay type: functional
# How it was run: (§3)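 Fungal MIC by agar streak dilution on Sabouraud dextrose agar, poured 4–5 mm deep. Compound from a DMSO stock (100 μg/mL) was incorporated at serial concentrations of 3.12–100 µg/mL. Plates were inoculated with about 10⁵ CFU/mL of suspension and incubated at (37 ± 1) °C for 48 h. Each value is the mean of three independent experiments.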
# Staphylococcus aureus [8] = test: Antibacterial activity against Staphylococcus aureus at 100 ug/disc after 24 hrs by disc diffusion method; assay type: functional; settings: read-out: DIZ; how it was run: as §2
# Bacillus cereus [9] = test: Antibacterial activity against Bacillus cereus after 24 hrs by agar streak dilution method; assay type: functional; how it was run: as §1
# Escherichia coli [10] = test: Antibacterial activity against Escherichia coli after 24 hrs by agar streak dilution method; assay type: functional; how it was run: as §1
# Candida albicans [11] = test: Antifungal activity against Candida albicans after 48 hrs by agar streak dilution method; assay type: functional; how it was run: as §3
# Aspergillus clavatus [12] = test: Antifungal activity against Aspergillus clavatus at 100 ug/disc after 24 hrs by disc diffusion method; assay type: functional; settings: read-out: DIZ; how it was run: as §2
# Bacillus cereus [13] = test: Antibacterial activity against Bacillus cereus at 100 ug/disc after 24 hrs by disc diffusion method; assay type: functional; settings: read-out: DIZ; how it was run: as §2
# Escherichia coli [14] = test: Antibacterial activity against Escherichia coli at 100 ug/disc after 24 hrs by disc diffusion method; assay type: functional; settings: read-out: DIZ; how it was run: as §2
# Klebsiella pneumoniae [15] = test: Antibacterial activity against Klebsiella pneumoniae […] after 24 hrs by agar streak dilution method; assay type: functional
# Salmonella typhi [16] = test: Antibacterial activity against Salmonella Typhi at 100 ug/disc after 24 hrs by disc diffusion method; assay type: functional, Salmonella enterica subsp. enterica serovar Typhi; settings: Salmonella enterica, read-out: DIZ
# How it was run: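 Paper disc diffusion on Mueller-Hinton agar poured 5 mm deep; 10⁵ CFU/mL suspension (0.5 McFarland) swabbed over surface. 6.25 mm filter paper discs soaked in compound in DMSO, incubated 24 h at (37 ± 1) °C; inhibition zone diameter in mm. DMSO disc as blank; ciprofloxacin 100 µg/disc as reference. Mean of three independent experiments.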
# Aspergillus niger [17] = test: Antifungal activity against Aspergillus niger after 48 hrs by agar streak dilution method; assay type: functional; how it was run: as §3
# Proteus vulgaris [18] = test: Antibacterial activity against Proteus vulgaris at 100 ug/disc after 24 hrs by disc diffusion method; assay type: functional; settings: read-out: DIZ; how it was run: as §2
# Candida albicans [19] = test: Antifungal activity against Candida albicans at 100 ug/disc after 24 hrs by disc diffusion method; assay type: functional; settings: read-out: DIZ; how it was run: as §2
# Aspergillus fumigatus [20] = test: Antifungal activity against Aspergillus fumigatus after 48 hrs by agar streak dilution method; assay type: functional; how it was run: as §3
# Proteus vulgaris [21] = test: Antibacterial activity against Proteus vulgaris after 24 hrs by agar streak dilution method; assay type: functional; how it was run: as §1
# Pseudomonas aeruginosa [22] = test: Antibacterial activity against Pseudomonas aeruginosa […] after 24 hrs by agar streak dilution method; assay type: functional
# Shigella flexneri [23] = test: Antibacterial activity against Shigella flexneri at 100 ug/disc after 24 hrs by disc diffusion method; assay type: functional; settings: read-out: DIZ; how it was run: as §2
# Staphylococcus aureus [24] = test: Antibacterial activity against Staphylococcus aureus after 24 hrs by agar streak dilution method; assay type: functional; how it was run: as §1
SMILES,MIC (Shigella flexneri [1]) [µg/mL],zone of inhibition at 100 µg/disc (Klebsiella pneumoniae [2]) [mm],MIC (Salmonella typhi [3]) [µg/mL],zone of inhibition at 100 µg/disc (Aspergillus niger [4]) [mm],zone of inhibition at 100 µg/disc (Aspergillus fumigatus [5]) [mm],zone of inhibition at 100 µg/disc (Pseudomonas aeruginosa [6]) [mm],MIC (Aspergillus clavatus [7]) [µg/mL],zone of inhibition at 100 µg/disc (Staphylococcus aureus [8]) [mm],MIC (Bacillus cereus [9]) [µg/mL],MIC (Escherichia coli [10]) [µg/mL],MIC (Candida albicans [11]) [µg/mL],zone of inhibition at 100 µg/disc (Aspergillus clavatus [12]) [mm],zone of inhibition at 100 µg/disc (Bacillus cereus [13]) [mm],zone of inhibition at 100 µg/disc (Escherichia coli [14]) [mm],MIC (Klebsiella pneumoniae [15]) [µg/mL],zone of inhibition at 100 µg/disc (Salmonella typhi [16]) [mm],MIC (Aspergillus niger [17]) [µg/mL],zone of inhibition at 100 µg/disc (Proteus vulgaris [18]) [mm],zone of inhibition at 100 µg/disc (Candida albicans [19]) [mm],MIC (Aspergillus fumigatus [20]) [µg/mL],other results
CCN1CCN(CC2SC(c3ccc([N+](=O)[O-])cc3)N(c3ccc(Nc4nc(Oc5cc(=O)n(C)c6ccccc56)nc(N(C)C)n4)cc3)C2=O)CC1 (configuration not stated),50,23,100,23,20,18,100,22,50,100,100,21,22,24,50,22,50,25,17,100,MIC (Proteus vulgaris [21]): 50 µg/mL; MIC (Pseudomonas aeruginosa [22]): 100 µg/mL; zone of inhibition at 100 µg/disc (Shigella flexneri [23]): 22 mm; MIC (Staphylococcus aureus [24]): 50 µg/mL
CCN1CCN(CC2SC(c3ccccc3[N+](=O)[O-])N(c3ccc(Nc4nc(Oc5cc(=O)n(C)c6ccccc56)nc(N(C)C)n4)cc3)C2=O)CC1 (configuration not stated),100,15,100,< 10,13,16,100,13,50,100,100,15,17,14,100,15,100,17,19,100,MIC (Proteus vulgaris [21]): 100 µg/mL; MIC (Pseudomonas aeruginosa [22]): 100 µg/mL; zone of inhibition at 100 µg/disc (Shigella flexneri [23]): 14 mm; MIC (Staphylococcus aureus [24]): 100 µg/mL
CCN1CCN(CC2SC(c3ccc(O)cc3)N(c3ccc(Nc4nc(Oc5cc(=O)n(C)c6ccccc56)nc(N(C)C)n4)cc3)C2=O)CC1 (configuration not stated),100,19,50,18,21,14,100,23,50,50,100,21,20,16,50,17,100,16,19,50,MIC (Proteus vulgaris [21]): 100 µg/mL; MIC (Pseudomonas aeruginosa [22]): 100 µg/mL; zone of inhibition at 100 µg/disc (Shigella flexneri [23]): 13 mm; MIC (Staphylococcus aureus [24]): 25 µg/mL
CCN1CCN(CC2SC(c3ccc(Br)cc3)N(c3ccc(Nc4nc(Oc5cc(=O)n(C)c6ccccc56)nc(N(C)C)n4)cc3)C2=O)CC1 (configuration not stated),100,19,100,14,14,16,100,15,100,100,100,16,18,19,100,17,100,17,12,100,MIC (Proteus vulgaris [21]): 100 µg/mL; MIC (Pseudomonas aeruginosa [22]): 100 µg/mL; zone of inhibition at 100 µg/disc (Shigella flexneri [23]): 15 mm; MIC (Staphylococcus aureus [24]): 100 µg/mL
CCN1CCN(CC2SC(c3ccccc3Br)N(c3ccc(Nc4nc(Oc5cc(=O)n(C)c6ccccc56)nc(N(C)C)n4)cc3)C2=O)CC1 (configuration not stated),100,12,100,< 10,< 10,14,100,< 10,100,100,100,13,13,< 10,100,12,100,15,< 10,100,MIC (Proteus vulgaris [21]): 100 µg/mL; MIC (Pseudomonas aeruginosa [22]): 100 µg/mL; zone of inhibition at 100 µg/disc (Shigella flexneri [23]): 11 mm; MIC (Staphylococcus aureus [24]): 100 µg/mL
CCN1CCN(CC2SC(c3ccccc3C(=O)O)N(c3ccc(Nc4nc(Oc5cc(=O)n(C)c6ccccc56)nc(N(C)C)n4)cc3)C2=O)CC1 (configuration not stated),100,16,100,15,11,13,100,21,50,50,100,17,21,18,50,13,100,12,17,100,MIC (Proteus vulgaris [21]): 100 µg/mL; MIC (Pseudomonas aeruginosa [22]): 100 µg/mL; zone of inhibition at 100 µg/disc (Shigella flexneri [23]): 15 mm; MIC (Staphylococcus aureus [24]): 100 µg/mL
CCN1CCN(CC2SC(c3ccc(C(=O)O)cc3)N(c3ccc(Nc4nc(Oc5cc(=O)n(C)c6ccccc56)nc(N(C)C)n4)cc3)C2=O)CC1 (configuration not stated),6.25,26,50,27,20,22,50,26,12.5,6.25,100,23,23,27,12.5,22,25,25,25,50,MIC (Proteus vulgaris [21]): 12.5 µg/mL; MIC (Pseudomonas aeruginosa [22]): 25 µg/mL; zone of inhibition at 100 µg/disc (Shigella flexneri [23]): 27 mm; MIC (Staphylococcus aureus [24]): 25 µg/mL
CCN1CCN(CC2SC(c3ccc(OC)cc3)N(c3ccc(Nc4nc(Oc5cc(=O)n(C)c6ccccc56)nc(N(C)C)n4)cc3)C2=O)CC1 (configuration not stated),6.25,25,6.25,25,27,25,12.5,28,6.25,6.25,12.5,24,27,27,25,26,12.5,21,26,12.5,MIC (Proteus vulgaris [21]): 50 µg/mL; MIC (Pseudomonas aeruginosa [22]): 12.5 µg/mL; zone of inhibition at 100 µg/disc (Shigella flexneri [23]): 26 mm; MIC (Staphylococcus aureus [24]): 6.25 µg/mL
